Measured values: ChEMBL document CHEMBL4011598, “Sulfonamides as Selective NaV1.7 Inhibitors: Optimizing Potency and Pharmacokinetics While Mitigating Metabolic Liabilities” (J Med Chem, 2017)
≈ marks a conversion by molar mass, not a printed value.

Legend:
[1] = Intrinsic clearance in rat liver microsomes at 1 uM after 1 to 40 mins in presence of NADPH by LC-MS/MS analysis; format: ADME, microsome; conditions: read-out: CLH
[2] = Intrinsic clearance in human liver microsomes at 1 uM after 1 to 40 mins in presence of NADPH by LC-MS/MS analysis; format: ADME, microsome; conditions: read-out: CLH
PXR (NR1I2) = target: T1, PXR (NR1I2) (Homo sapiens, UniProt O75469); assay: Activation of human PXR at 10 uM in presence of rifampicin; format: ADME; conditions: read-out: Activity
T1 sequence (O75469 whole entry): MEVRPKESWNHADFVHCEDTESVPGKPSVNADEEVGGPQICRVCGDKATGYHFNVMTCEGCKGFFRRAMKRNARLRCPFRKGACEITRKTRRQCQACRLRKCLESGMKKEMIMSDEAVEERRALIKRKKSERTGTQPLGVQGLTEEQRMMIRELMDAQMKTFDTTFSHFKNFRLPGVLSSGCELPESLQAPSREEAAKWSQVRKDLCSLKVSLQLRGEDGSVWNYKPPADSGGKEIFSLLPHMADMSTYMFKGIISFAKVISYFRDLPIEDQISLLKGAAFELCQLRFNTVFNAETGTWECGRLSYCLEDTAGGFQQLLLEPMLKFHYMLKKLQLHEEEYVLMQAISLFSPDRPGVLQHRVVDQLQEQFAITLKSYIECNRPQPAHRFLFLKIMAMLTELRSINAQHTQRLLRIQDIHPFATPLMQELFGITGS

[3] = target: Sodium channel protein type 5 subunit alpha (Homo sapiens, UniProt Q14524); assay: Inhibition of human Nav1.5 expressed in HEK293 cells assessed as reduction in peak inward current by ionworks quattro electrophysiology assay; format: cell-based
Chain of Sodium channel protein type 5 subunit alpha (Q14524 whole entry): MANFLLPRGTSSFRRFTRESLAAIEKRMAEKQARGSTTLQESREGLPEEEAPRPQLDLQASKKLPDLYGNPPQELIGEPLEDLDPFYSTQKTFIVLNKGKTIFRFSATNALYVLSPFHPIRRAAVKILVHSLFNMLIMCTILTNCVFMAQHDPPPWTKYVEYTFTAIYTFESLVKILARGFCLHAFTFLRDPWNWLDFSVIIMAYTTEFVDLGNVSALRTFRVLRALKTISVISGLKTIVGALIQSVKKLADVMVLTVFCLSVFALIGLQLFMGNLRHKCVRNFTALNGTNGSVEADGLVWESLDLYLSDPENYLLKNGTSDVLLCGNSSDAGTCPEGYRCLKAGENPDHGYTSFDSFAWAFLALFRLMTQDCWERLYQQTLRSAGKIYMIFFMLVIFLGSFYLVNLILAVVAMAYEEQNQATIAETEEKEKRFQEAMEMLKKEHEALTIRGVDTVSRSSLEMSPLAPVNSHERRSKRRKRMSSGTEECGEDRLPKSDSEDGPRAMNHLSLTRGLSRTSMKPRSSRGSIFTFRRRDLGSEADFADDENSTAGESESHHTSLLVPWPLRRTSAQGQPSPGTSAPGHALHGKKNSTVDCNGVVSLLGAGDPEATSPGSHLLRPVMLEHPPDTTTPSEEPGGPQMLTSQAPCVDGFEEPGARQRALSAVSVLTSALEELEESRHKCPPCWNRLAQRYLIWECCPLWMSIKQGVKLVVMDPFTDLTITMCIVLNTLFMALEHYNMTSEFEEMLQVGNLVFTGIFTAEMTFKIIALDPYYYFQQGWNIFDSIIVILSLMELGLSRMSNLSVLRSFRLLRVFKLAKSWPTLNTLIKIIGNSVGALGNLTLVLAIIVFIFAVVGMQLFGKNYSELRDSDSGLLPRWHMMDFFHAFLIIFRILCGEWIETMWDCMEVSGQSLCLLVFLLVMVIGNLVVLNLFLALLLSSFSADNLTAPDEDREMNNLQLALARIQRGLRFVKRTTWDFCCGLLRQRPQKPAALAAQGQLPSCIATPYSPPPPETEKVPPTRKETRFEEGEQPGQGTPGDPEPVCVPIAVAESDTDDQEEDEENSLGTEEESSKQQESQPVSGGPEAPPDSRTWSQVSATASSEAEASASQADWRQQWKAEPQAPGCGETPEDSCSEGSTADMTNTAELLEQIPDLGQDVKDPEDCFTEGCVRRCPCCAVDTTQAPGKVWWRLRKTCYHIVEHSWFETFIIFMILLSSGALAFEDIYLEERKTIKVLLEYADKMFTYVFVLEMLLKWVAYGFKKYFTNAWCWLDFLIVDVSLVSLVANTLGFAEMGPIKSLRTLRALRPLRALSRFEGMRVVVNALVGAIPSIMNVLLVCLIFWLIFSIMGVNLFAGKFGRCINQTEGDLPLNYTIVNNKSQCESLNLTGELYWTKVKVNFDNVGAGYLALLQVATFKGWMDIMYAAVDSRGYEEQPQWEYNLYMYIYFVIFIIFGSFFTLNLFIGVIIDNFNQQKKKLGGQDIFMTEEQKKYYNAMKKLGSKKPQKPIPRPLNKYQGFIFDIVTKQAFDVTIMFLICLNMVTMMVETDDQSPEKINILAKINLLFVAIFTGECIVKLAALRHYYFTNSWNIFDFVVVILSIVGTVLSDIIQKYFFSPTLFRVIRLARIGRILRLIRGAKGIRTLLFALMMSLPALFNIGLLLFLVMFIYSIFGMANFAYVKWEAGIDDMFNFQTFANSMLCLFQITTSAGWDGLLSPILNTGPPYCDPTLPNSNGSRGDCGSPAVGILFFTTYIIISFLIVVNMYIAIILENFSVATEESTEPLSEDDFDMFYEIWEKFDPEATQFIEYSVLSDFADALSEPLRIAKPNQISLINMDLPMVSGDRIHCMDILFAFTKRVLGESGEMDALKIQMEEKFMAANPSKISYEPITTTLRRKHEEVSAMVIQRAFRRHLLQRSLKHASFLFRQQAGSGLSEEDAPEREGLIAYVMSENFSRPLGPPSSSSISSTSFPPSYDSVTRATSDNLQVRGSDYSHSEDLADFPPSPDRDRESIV

Rattus norvegicus = assay: Unbound clearance in rat at 0.5 mg/kg, iv; format: ADME, organism-based; conditions: in vivo
How it was run: (§1)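 Male rats given a single 0.5 mg/kg iv dose in DMSO. Unbound clearance (CLu) is total clearance divided by fu, the unbound fraction in plasma.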

Canis familiaris = assay: Unbound clearance in dog at 0.25 mg/kg, iv; format: ADME, organism-based, Canis lupus familiaris; conditions: in vivo
How it was run: (§2)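 Male dogs received a single 0.25 mg/kg iv dose in DMSO. Unbound clearance (CLu) is total clearance divided by fu, the unbound fraction in plasma.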

[4] = target: Sodium channel protein type 9 subunit alpha (Homo sapiens, UniProt Q15858); assay: Inhibition of human Nav1.7 expressed in HEK293 cells incubated for 3 to 5 mins at -125 mV holding potential by electrophysiology assay; format: cell-based
Chain of Sodium channel protein type 9 subunit alpha (Q15858 whole entry): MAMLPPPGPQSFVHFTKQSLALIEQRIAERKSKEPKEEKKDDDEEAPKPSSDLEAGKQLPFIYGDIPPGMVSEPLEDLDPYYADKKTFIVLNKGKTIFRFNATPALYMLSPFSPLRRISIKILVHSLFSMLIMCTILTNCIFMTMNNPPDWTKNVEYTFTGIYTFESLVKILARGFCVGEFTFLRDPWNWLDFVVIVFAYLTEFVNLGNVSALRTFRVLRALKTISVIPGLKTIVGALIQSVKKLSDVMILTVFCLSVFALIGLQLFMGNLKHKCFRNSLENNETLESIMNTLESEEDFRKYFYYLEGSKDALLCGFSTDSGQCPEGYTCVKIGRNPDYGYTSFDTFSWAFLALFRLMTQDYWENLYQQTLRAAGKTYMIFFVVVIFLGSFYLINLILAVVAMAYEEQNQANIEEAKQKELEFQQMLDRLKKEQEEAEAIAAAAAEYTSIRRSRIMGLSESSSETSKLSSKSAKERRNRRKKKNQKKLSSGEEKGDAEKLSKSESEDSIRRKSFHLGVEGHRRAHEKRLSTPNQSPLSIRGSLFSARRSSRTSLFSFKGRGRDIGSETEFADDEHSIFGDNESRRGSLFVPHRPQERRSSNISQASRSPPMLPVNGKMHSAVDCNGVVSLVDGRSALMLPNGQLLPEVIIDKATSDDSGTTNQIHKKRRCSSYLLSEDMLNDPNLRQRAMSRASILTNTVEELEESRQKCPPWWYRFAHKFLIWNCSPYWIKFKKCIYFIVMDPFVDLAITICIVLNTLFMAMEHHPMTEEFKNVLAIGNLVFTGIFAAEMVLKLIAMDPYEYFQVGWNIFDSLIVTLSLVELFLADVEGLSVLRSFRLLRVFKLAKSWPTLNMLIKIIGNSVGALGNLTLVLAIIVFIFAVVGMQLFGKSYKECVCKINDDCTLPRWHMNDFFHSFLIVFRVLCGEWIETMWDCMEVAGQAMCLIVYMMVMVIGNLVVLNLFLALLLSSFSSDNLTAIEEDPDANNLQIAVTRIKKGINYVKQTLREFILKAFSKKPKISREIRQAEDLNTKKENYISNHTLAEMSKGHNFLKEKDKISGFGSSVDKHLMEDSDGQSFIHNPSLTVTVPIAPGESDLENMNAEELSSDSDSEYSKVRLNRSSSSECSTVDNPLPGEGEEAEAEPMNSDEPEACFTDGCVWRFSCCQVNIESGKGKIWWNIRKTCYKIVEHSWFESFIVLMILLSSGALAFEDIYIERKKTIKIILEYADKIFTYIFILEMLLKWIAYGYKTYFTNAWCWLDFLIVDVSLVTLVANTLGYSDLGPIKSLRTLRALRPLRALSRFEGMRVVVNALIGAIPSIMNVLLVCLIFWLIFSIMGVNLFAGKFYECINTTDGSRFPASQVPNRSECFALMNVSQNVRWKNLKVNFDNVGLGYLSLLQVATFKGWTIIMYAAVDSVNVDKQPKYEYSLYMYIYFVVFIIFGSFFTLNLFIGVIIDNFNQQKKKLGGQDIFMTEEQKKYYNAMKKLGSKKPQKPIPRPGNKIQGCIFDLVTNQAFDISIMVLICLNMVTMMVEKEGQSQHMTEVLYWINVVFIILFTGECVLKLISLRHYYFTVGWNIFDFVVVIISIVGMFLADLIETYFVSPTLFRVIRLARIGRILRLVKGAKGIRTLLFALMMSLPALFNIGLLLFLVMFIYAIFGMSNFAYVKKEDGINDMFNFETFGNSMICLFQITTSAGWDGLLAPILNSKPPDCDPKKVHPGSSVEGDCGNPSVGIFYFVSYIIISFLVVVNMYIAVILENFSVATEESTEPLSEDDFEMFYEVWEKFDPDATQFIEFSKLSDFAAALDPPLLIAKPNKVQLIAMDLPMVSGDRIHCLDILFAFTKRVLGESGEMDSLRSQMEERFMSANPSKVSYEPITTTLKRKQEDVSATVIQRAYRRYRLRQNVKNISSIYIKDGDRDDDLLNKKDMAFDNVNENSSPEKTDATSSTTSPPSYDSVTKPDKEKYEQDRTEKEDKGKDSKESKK

Cytochrome P450 3A4 [5] = target: T2, Cytochrome P450 3A4 (Homo sapiens, UniProt P08684); assay: Inhibition of CYP3A4 (unknown origin); format: ADME
T2 sequence (P08684 whole entry): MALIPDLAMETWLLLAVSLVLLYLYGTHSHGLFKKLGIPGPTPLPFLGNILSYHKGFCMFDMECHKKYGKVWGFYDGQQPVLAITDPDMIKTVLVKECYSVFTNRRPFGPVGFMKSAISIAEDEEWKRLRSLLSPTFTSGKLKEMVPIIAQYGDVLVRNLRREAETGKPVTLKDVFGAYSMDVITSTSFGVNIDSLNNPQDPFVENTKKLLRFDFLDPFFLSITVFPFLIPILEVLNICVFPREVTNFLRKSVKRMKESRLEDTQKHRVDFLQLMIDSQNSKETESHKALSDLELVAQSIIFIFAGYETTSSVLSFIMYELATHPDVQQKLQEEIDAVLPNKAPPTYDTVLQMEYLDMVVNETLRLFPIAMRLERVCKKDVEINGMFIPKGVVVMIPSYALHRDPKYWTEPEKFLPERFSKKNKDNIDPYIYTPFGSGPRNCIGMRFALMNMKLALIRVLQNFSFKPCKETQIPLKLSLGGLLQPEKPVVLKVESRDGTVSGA

Cytochrome P450 3A4 [6] = target: T2, Cytochrome P450 3A4; assay: Induction of CYP3A4 in human hepatocytes at 10 uM relative to rifampicin
[7] = Total clearance in rat at 0.5 mg/kg, iv; format: ADME, organism-based; conditions: in vivo; how it was run: as §1
[8] = Total clearance in dog at 0.25 mg/kg, iv; format: ADME, organism-based, Canis lupus familiaris; conditions: in vivo; how it was run: as §2
[9] = Aqueous solubility of the compound in PBS after 48 hrs by shake flask method; format: physicochemical
[10] = Intrinsic clearance in dog liver microsomes; format: ADME, Canis lupus familiaris, microsome; conditions: read-out: CLH

Row | microsomal CLint at 1 µM [1] [µL/min/mg] | microsomal CLint at 1 µM [2] [µL/min/mg] | activity at 10 µM (PXR (NR1I2)) [%] | CL free (Rattus norvegicus) [L/h/kg] | CL free (Canis familiaris) [L/h/kg] | IC50 [4] [nM] | IC50 (Cytochrome P450 3A4 [5]) [µM] | Activity (Cytochrome P450 3A4 [6]) [%] | clearance [7] [mL/min/kg] | clearance [8] [mL/min/kg] | solubility thermodynamic at 48 h [9] [µM] | microsomal CLint [10] [µL/min/mg] | SMILES | IC50 [3] [µM]
1 | 34 | 36 | 34 |  |  |  |  |  |  |  |  |  | COc1cc(-c2cccc(Cl)c2)c(F)cc1-c1nccc2cc(S(=O)(=O)Nc3ccon3)ccc12 | 
2 | 21 | < 14 | 69 |  |  |  |  |  |  |  |  |  | COc1cc(-c2cccc(F)c2)c(Cl)cc1-c1c(=O)n(C)cc2cc(S(=O)(=O)Nc3ccon3)ccc12 | > 10
3 | 18 | < 14 | 68 | 42 | 1.6 to 1.9 | 49 to 51 | > 27 | 58 | 0.783 | 0.05 |  |  | COc1cc(-c2cccc(F)c2)c(Cl)cc1-c1nccc2cc(S(=O)(=O)Nc3ccon3)ccc12 | > 10
4 | 20 | < 14 | 10 | 940 | 154 | 47 | > 27 |  | 26.7 | 2.83 |  |  | COc1cc(-c2cccc(F)c2)c(Cl)cc1-c1nccc2cc(S(=O)(=O)Nc3ncon3)ccc12 | 
5 | 28 | 15 | 28 |  | 140 |  |  |  |  | 2.17 |  |  | COc1cc(-c2cccc(F)c2)c(Cl)cc1-c1ncc(O)c2cc(S(=O)(=O)Nc3ccon3)ccc12 | 
6 |  |  | 54 |  |  | 140 |  |  |  |  |  |  | COc1cc(-c2cc(F)cc(F)c2)c(C#N)cc1-c1nccc2cc(S(=O)(=O)Nc3ccon3)ccc12 | 
7 | 18 | < 14 | 27 | 1500 | 510 |  |  |  | 35 | 13.7 |  |  | COc1cc(-c2cccc(F)c2)c(Cl)cc1-c1[nH]c(=O)cc2cc(S(=O)(=O)Nc3ccon3)ccc12 | 0.82
8 | 34 | 36 | 54 |  |  | 47 |  |  |  |  |  |  | COc1cc(-c2cccc(C)c2)c(F)cc1-c1nccc2cc(S(=O)(=O)Nc3ccon3)ccc12 | > 10
9 | 29 | < 14 | 52 |  |  |  | > 27 |  |  |  |  |  | COc1cc(-c2cccc(F)c2)c(Cl)cc1-c1nccc2cc(S(=O)(=O)Nc3cccnn3)ccc12 | 
10 | < 14 | 30 | 47 |  |  | 40 |  |  |  |  |  |  | COc1cc(-c2cc(F)cc(F)c2)c(F)cc1-c1nccc2cc(S(=O)(=O)Nc3ccon3)ccc12 | > 10
11 | < 14 | < 14 | 0 |  |  |  |  |  |  |  |  |  | COc1cc(-c2ccc(C(F)(F)F)cc2)c(F)cc1-c1nccc2cc(S(=O)(=O)Nc3ccon3)ccc12 | > 10
12 | < 14 | < 14 |  | 390 | 9.1 | 150 | 1.3 | 12 | 28.3 | 0.817 | 344 (≈ 167 µg/mL) | < 14 | COc1cc(-c2cccc(F)c2)ccc1-c1nccc2cc(S(=O)(=O)Nc3ccncn3)ccc12 | > 30
13 |  |  | 7 |  |  | 61 |  |  |  |  |  |  | COc1cc(-c2cccc(C(F)(F)F)c2)ccc1-c1nccc2cc(S(=O)(=O)Nc3ccon3)ccc12 | 
14 | < 14 | < 14 | 5.9 |  |  |  | 0.8 |  |  |  |  |  | COc1cc(-c2cccc(F)c2)c(Cl)cc1-c1nccc2cc(S(=O)(=O)Nc3ncns3)ccc12 | 1.5
15 |  |  | 38 |  |  |  |  |  |  |  |  |  | COc1cc(-c2cc(F)cc(F)c2)ccc1-c1nccc2cc(S(=O)(=O)Nc3ccon3)ccc12 | 
16 |  |  |  | 11 | 1.6 | 730 | 7.2 | 177 | 4.33 | 0.917 |  |  | COc1cc(C(F)(F)F)ccc1-c1nccc2cc(S(=O)(=O)Nc3ccncn3)ccc12 | > 30
17 | < 14 | < 14 | 95 |  |  |  |  |  |  |  |  |  | COc1cc(-c2cccc(F)c2)c(Cl)cc1-c1c(N)nnc2cc(S(=O)(=O)Nc3ccon3)ccc12 | 0.14
18 |  |  |  | 27 | 12 |  | > 50 | 128 |  | 0.217 |  |  | COc1cc(C(F)(F)F)ccc1-c1ncnc2cc(S(=O)(=O)Nc3nccs3)ccc12 | > 30
19 | 21 | < 14 | 151 |  |  |  |  |  |  |  |  |  | COc1cc(-c2cc(F)cnc2OC)c(F)cc1-c1nccc2cc(S(=O)(=O)Nc3ccon3)ccc12 | > 10
20 |  |  | 5 |  |  | 28 |  |  |  |  |  |  | COc1cc(-c2cccc(C(F)(F)F)c2)c(C#N)cc1-c1nccc2cc(S(=O)(=O)Nc3ccon3)ccc12 | 
21 | 58 | 21 | 59 |  | 25 |  |  |  |  | 2 |  |  | COc1cc(-c2cccc(F)c2)c(Cl)cc1-c1ncnc2cc(S(=O)(=O)Nc3ccon3)ccc12 | 
22 | 98 | 46 | 38 |  |  |  | > 27 |  |  |  |  |  | COc1cc(-c2cccc(F)c2)c(Cl)cc1-c1nccc2cc(S(=O)(=O)Nc3ncco3)ccc12 | > 10
23 | 32 | < 14 | 31 |  |  | 120 | > 27 |  |  |  |  |  | COc1cc(-c2cccc(F)c2)c(Cl)cc1-c1nccc2cc(S(=O)(=O)Nc3ncccn3)ccc12 | > 10
24 | < 14 | < 14 | 24 |  |  | 65 | > 27 |  |  |  |  |  | COc1cc(-c2cccc(F)c2)c(Cl)cc1-c1nccc2cc(S(=O)(=O)Nc3ccncn3)ccc12 | > 10
25 | 21 | 35 | 1 |  |  |  |  |  |  |  |  |  | COc1cc(-c2ccc(Cl)c(C)c2)c(F)cc1-c1nccc2cc(S(=O)(=O)Nc3ccon3)ccc12 | > 10
26 | 25 | 16 | 54 | 620 | 31 | 120 |  |  | 35 | 1.83 |  |  | COc1cc(-c2cccc(F)c2)c(Cl)cc1-c1nn(C)c(=O)c2cc(S(=O)(=O)Nc3ccon3)ccc12 | 
